Results reported in ChEMBL document CHEMBL1123977, “Synthesis, receptor binding, and tissue distribution of (17 alpha,20E)- and (17 alpha,20Z)-21-[125I]iodo-19-norpregna-1,3,5(10), 20-tetraene-3,17-diol ” (1988).

Tests used:
[1] = system: Rattus norvegicus; test: In vivo deiodination in 1 hour after administration of compound; format: functional
Summary of the method: (§1)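 In immature female Fischer rats given 3 μCi (111 kBq) of 125I-steroid iv, deiodination was estimated from thyroid PDK at 1, 2 or 5 h, or at 2 h with 60 μg co-injected estradiol. Thyroid uptake after [125I]NaI injection at the same time interval was taken as 100%.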

[2] = system: Rattus norvegicus; test: In vivo deiodination in 2 hour after administration of compound; format: functional; summary of the method: as §1
[3] = system: Rattus norvegicus; test: In vivo deiodination in 2 hour after administration of compound in presence of 60 microg of estradiol; format: functional; summary of the method: as §1
[4] = system: Rattus norvegicus; test: In vivo deiodination in 5 hr after administration of compound; format: functional; summary of the method: as §1
[5] = system: Rattus norvegicus; test: Mean uptake in adrenals 1 hr after intravenous injection of 3 microCi (111 kBq) of the compound; format: functional, Adrenal gland
Summary of the method: (§2)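 Immature female Fischer rats (24 days old, 55-60 g) had free access to food and water. They were warmed under an infrared lamp, then given 200 μL HPLC-purified 125I-labeled steroid (3 μCi, 111 kBq) in saline with 9% ethanol and 1% Tween 80 via the lateral tail vein. Where stated, 60 μg unlabeled estradiol was co-injected. Rats were killed at 1, 2 or 5 h. Tissues were KCl-washed, blotted, weighed and gamma-counted against a reference of the injectate. Results are PDK (% dose × kg/g), mean and SD of three rats.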

[6] = system: Rattus norvegicus; test: Mean uptake in adrenals 2 hr after intravenous injection of 3 microCi (111 kBq); format: functional, Adrenal gland; summary of the method: as §2
[7] = species: Rattus norvegicus; test: Effect of Co-injection with estradiol on the uterus to blood ratio (Co-injected with 60 microg of estradiol (E2)); format: functional
Summary of the method: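 Immature female Fischer rats (24 days, 55-60 g) received 3 μCi (111 kBq) 125I-labelled steroid iv via the lateral tail vein, in 200 μL 9% ethanol-saline with 1% Tween 80, co-injected with 60 μg unlabelled estradiol. Killed at 2 h. Uterus and blood were KCl-washed and gamma-counted as PDK. Ratio is the mean of three rats; % change is versus tracer-only animals.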

[8] = system: Rattus norvegicus; test: Mean uptake in uterus 2 hr after intravenous injection of 3 microCi (111 kBq); format: functional
Summary of the method: (§3)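 Immature female Fischer rats (24 days old, 55-60 g), food and water free. 3 μCi (111 kBq) HPLC-purified 125I-labeled steroid given iv via lateral tail vein in 200 μL saline containing 9% ethanol and 1% Tween 80; receptor-saturation group co-injected with 60 μg unlabeled estradiol. Sacrificed at set times; uterus washed with 0.154 M KCl, blotted, weighed, gamma counted against injected reference; expressed as PDK (% dose × kg/g), mean of three rats.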

[9] = system: Rattus norvegicus; test: Mean uptake in uterus 2 hr after intravenous injection of 3 uM Ci (111 kBq) in presence of 60 ug coinjected estradiol; format: functional; summary of the method: as §3
[10] = system: Rattus norvegicus; test: Mean uptake in uterus 1 hr after intravenous injection of 3 microCi (111 kBq) of the compound; format: functional; summary of the method: as §2
[11] = system: Rattus norvegicus; test: Mean uptake in uterus 5 hr after intravenous injection of 3 microCi (111 kBq); format: functional; summary of the method: as §3
[12] = system: Rattus norvegicus; test: Mean uptake in blood 5 hr after intravenous injection of 3 microCi (111 kBq); format: functional; summary of the method: as §2
[13] = system: Rattus norvegicus; test: Mean uptake in adrenals 2 hr after intravenous injection of 3 microCi (111 kBq) in presence of 60 ug coinjected estradiol; format: functional, Adrenal gland; summary of the method: as §2
[14] = system: Rattus norvegicus; test: Mean uptake in adrenals 5 hr after intravenous injection of 3 microCi (111 kBq); format: functional, Adrenal gland; summary of the method: as §2
[15] = system: Rattus norvegicus; test: Mean uptake in blood 1 hr after intravenous injection of 3 microCi (111 kBq) of the compound; format: functional; summary of the method: as §2
[16] = system: Rattus norvegicus; test: Mean uptake in blood 2 hr after intravenous injection of 3 microCi (111 kBq); format: functional; summary of the method: as §2
[17] = system: Rattus norvegicus; test: Mean uptake in blood 2 hr after intravenous injection of 3 microCi (111 kBq) in presence of 60 ug coinjected estradiol; format: functional; summary of the method: as §2
[18] = system: Rattus norvegicus; test: Mean uptake in brain 1 hr after intravenous injection of 3 microCi (111 kBq) of the compound; format: functional; summary of the method: as §2
[19] = system: Rattus norvegicus; test: Mean uptake in brain 2 hr after intravenous injection of 3 microCi (111 kBq); format: functional; summary of the method: as §2
[20] = system: Rattus norvegicus; test: Mean uptake in brain 2 hr after intravenous injection of 3 uM Ci (111 kBq) in presence of 60 ug coinjected estradiol; format: functional; summary of the method: as §2
[21] = system: Rattus norvegicus; test: Mean uptake in kidneys 1 hr after intravenous injection of 3 microCi (111 kBq) of the compound; format: functional; summary of the method: as §2
[22] = system: Rattus norvegicus; test: Mean uptake in kidneys 2 hr after intravenous injection of 3 microCi (111 kBq); format: functional; summary of the method: as §2
[23] = system: Rattus norvegicus; test: Mean uptake in kidneys 2 hr after intravenous injection of 3 microCi (111 kBq) in presence of 60 ug coinjected estradiol; format: functional, Kidney; summary of the method: as §2
[24] = system: Rattus norvegicus; test: Mean uptake in kidneys 5 hr after intravenous injection of 3 microCi (111 kBq); format: functional; summary of the method: as §2
[25] = system: Rattus norvegicus; test: Mean uptake in liver 2 hr after intravenous injection of 3 microCi (111 kBq); format: functional; summary of the method: as §2
[26] = system: Rattus norvegicus; test: Mean uptake in ovaries 2 hr after intravenous injection of 3 uM Ci (111 kBq) in presence of 60 ug coinjected estradiol; format: functional, Female gonad; summary of the method: as §2
[27] = system: Rattus norvegicus; test: Mean uptake in ovaries 5 hr after intravenous injection of 3 microCi (111 kBq); format: functional, Female gonad; summary of the method: as §2
[28] = system: Rattus norvegicus; test: Mean uptake in spleen 1 hr after intravenous injection of 3 microCi (111 kBq) of the compound; format: functional; summary of the method: as §2
[29] = system: Rattus norvegicus; test: Mean uptake in spleen 2 hr after intravenous injection of 3 uM Ci (111 kBq); format: functional; summary of the method: as §2
[30] = system: Rattus norvegicus; test: Mean uptake in spleen 2 hr after intravenous injection of 3 uM Ci (111 kBq) in presence of 60 ug coinjected estradiol; format: functional; summary of the method: as §2
[31] = system: Rattus norvegicus; test: Mean uptake in spleen 5 hr after intravenous injection of 3 microCi (111 kBq); format: functional; summary of the method: as §2
[32] = system: Rattus norvegicus; test: Mean uptake in thyroid 2 hr after intravenous injection of 3 microCi (111 kBq); format: functional, Thyroid gland; summary of the method: as §2
[33] = system: Rattus norvegicus; test: Mean uptake in thyroid 2 hr after intravenous injection of 3 microCi (111 kBq) in presence of 60 ug coinjected estradiol; format: functional, Thyroid gland; summary of the method: as §2
[34] = system: Rattus norvegicus; test: Mean uptake in thyroid 1 hr after intravenous injection of 3 microCi (111 kBq) of the compound; format: functional, Thyroid gland; summary of the method: as §2
[35] = system: Rattus norvegicus; test: Mean uptake in liver 2 hr after intravenous injection of 3 microCi (111 kBq) in presence of 60 ug coinjected estradiol; format: functional; summary of the method: as §2
[36] = system: Rattus norvegicus; test: Mean uptake in liver 5 hr after intravenous injection of 3 microCi (111 kBq); format: functional; summary of the method: as §2
[37] = system: Rattus norvegicus; test: Mean uptake in lungs 1 hr after intravenous injection of 3 microCi (111 kBq) of the compound; format: functional; summary of the method: as §2
[38] = system: Rattus norvegicus; test: Mean uptake in lungs 2 hr after intravenous injection of 3 microCi (111 kBq); format: functional; summary of the method: as §2
[39] = system: Rattus norvegicus; test: Mean uptake in lungs 2 hr after intravenous injection of 3 microCi (111 kBq) in presence of 60 ug coinjected estradiol; format: functional; summary of the method: as §2
[40] = system: Rattus norvegicus; test: Mean uptake in lungs 5 hr after intravenous injection of 3 microCi (111 kBq); format: functional; summary of the method: as §2
[41] = system: Rattus norvegicus; test: Mean uptake in muscle 1 hr after intravenous injection of 3 microCi (111 kBq) of the compound; format: functional, Muscle tissue; summary of the method: as §2
[42] = system: Rattus norvegicus; test: Mean uptake in muscle 2 hr after intravenous injection of 3 microCi (111 kBq); format: functional, Muscle tissue; summary of the method: as §2
[43] = system: Rattus norvegicus; test: Mean uptake in muscles 5 hr after intravenous injection of 3 microCi (111 kBq); format: functional, Muscle tissue; summary of the method: as §2
[44] = system: Rattus norvegicus; test: Mean uptake in ovaries 1 hr after intravenous injection of 3 microCi (111 kBq) of the compound; format: functional, Female gonad; summary of the method: as §2
[45] = system: Rattus norvegicus; test: Mean uptake in ovaries 2 hr after intravenous injection of 3 microCi (111 kBq); format: functional, Female gonad; summary of the method: as §2
[46] = system: Rattus norvegicus; test: Mean uptake in liver 1 hr after intravenous injection of 3 microCi (111 kBq) of the compound; format: functional; summary of the method: as §2

C[C@]12CC[C@@H]3c4ccc(O)cc4CC[C@H]3[C@@H]1CC[C@@]2(O)/C=C\[125I]
Deiodination [1]: 3.8% | Deiodination [2]: 2.8% | Deiodination [3]: 3.7% | Deiodination [4]: 17% | PDK [5]: 154 | PDK [6]: 67 | Change [7]: -78% | Uterus to blood ratio [7]: 3 | PDK [8]: 166 | PDK [9]: 41 | PDK [10]: 228 | PDK [11]: 106 | PDK [12]: 17 | PDK [13]: 77 | PDK [14]: 23 | PDK [15]: 16 | PDK [16]: 12 | PDK [17]: 14 | PDK [18]: 34 | PDK [19]: 11 | PDK [20]: 14 | PDK [21]: 58 | PDK [22]: 32 | PDK [23]: 29 | PDK [24]: 20 | PDK [25]: 84 | PDK [26]: 36 | PDK [27]: 50 | PDK [28]: 19 | PDK [29]: 11 | PDK [30]: 10 | PDK [31]: 9 | PDK [32]: 3718 | PDK [33]: 4975 | PDK [34]: 2547 | PDK [35]: 83 | PDK [36]: 57 | PDK [37]: 44 | PDK [38]: 25 | PDK [39]: 26 | PDK [40]: 18 | PDK [41]: 24 | PDK [42]: 10 | PDK [43]: 5 | PDK [44]: 116 | PDK [45]: 85 | PDK [46]: 148
